Measured values taken from ChEMBL document CHEMBL1135904, “Toward an optimal joint recognition of the S1' subsites of endothelin converting enzyme-1 (ECE-1), angiotensin converting enzyme (ACE), and neutral endopeptidase (NEP)” (J Med Chem, 2002).

Tests used:
Neprilysin = molecular target: T1, Neprilysin (Oryctolagus cuniculus, UniProt P08049); test: Inhibition of neutral endopeptidase (NEP)
T1 sequence (P08049 whole entry): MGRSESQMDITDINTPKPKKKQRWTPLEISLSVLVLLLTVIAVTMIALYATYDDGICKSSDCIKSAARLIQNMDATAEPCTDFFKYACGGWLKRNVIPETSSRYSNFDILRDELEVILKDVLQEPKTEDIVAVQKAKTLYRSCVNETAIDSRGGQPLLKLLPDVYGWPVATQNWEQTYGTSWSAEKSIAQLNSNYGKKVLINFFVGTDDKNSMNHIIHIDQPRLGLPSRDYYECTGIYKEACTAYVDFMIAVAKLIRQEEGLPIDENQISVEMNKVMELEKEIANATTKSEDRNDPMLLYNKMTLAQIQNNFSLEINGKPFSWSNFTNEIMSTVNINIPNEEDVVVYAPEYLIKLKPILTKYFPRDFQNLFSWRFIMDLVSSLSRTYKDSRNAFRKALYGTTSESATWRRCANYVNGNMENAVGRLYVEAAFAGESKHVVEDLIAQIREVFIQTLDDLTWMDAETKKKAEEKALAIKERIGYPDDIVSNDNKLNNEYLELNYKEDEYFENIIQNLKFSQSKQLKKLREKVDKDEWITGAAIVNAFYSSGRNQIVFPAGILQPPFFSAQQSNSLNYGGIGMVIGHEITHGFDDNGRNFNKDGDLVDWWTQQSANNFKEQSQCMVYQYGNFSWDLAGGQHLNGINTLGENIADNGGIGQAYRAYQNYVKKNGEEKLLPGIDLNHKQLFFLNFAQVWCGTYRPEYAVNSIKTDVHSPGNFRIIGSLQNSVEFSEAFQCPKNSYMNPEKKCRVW
Method in brief: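 NEP purified from rabbit kidney (final 250 ng/mL) preincubated 10 min at 37 °C with or without increasing inhibitor concentrations in 50 mM Tris-HCl pH 7.4. Substrate Dansyl-Gly-(p-NO2)Phe-β-Ala (DGPA; Km 37 μM) added to 50 μM final. Reaction stopped after 1 h with DMSO. Fluorescence read at ex 340/em 530 nm.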

[1] = molecular target: T2, Angiotensin-converting enzyme (Rattus norvegicus, UniProt P47820); test: Inhibition of Angiotensin I converting enzyme ACE)
T2 sequence (P47820 whole entry): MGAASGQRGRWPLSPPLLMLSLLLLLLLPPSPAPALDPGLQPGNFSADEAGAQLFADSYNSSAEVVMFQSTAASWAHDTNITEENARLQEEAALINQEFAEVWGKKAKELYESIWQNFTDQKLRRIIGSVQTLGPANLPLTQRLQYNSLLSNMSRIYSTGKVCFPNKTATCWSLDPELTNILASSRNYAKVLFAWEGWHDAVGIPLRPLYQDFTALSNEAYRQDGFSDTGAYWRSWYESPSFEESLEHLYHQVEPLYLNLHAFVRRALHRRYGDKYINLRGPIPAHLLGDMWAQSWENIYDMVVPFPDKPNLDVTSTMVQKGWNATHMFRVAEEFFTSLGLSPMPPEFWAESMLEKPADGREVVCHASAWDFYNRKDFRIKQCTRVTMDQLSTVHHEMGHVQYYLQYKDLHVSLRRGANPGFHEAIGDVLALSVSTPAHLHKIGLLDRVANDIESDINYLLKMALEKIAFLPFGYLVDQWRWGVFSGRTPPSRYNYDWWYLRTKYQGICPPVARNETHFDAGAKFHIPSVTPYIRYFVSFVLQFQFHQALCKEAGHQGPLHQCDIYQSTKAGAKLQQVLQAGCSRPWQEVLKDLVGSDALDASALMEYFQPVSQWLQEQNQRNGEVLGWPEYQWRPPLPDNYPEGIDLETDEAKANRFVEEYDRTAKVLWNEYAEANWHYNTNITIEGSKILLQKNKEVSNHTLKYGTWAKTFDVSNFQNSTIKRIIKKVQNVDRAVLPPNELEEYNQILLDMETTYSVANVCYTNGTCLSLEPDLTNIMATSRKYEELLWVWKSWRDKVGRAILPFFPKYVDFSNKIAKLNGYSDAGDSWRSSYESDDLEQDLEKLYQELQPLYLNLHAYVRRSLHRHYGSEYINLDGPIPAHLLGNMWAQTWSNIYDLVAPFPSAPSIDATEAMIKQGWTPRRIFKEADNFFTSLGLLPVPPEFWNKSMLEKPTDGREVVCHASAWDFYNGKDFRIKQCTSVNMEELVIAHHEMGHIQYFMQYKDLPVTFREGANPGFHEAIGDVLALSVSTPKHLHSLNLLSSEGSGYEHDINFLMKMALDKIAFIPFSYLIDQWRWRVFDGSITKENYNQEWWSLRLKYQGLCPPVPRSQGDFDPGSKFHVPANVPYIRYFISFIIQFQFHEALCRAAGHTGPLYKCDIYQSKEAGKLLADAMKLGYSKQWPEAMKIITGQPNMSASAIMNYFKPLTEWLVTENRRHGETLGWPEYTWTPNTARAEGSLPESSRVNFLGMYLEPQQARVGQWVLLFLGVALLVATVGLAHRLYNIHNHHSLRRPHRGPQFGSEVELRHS
Method in brief: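 ACE purified from rat testis, final 0.02 pmol/100 µL, preincubated 10 min at 37 °C with or without various inhibitor concentrations in 50 mM Tris/HCl/NaCl 1% pH 7.4. Then 50 µM N-Cbz-Phe-His-Leu (Km 50 µM) added for 30 min. Stopped with 2 N NaOH and diluted with water. Released His-Leu measured fluorometrically.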

[2] = molecular target: T3, Endothelin-converting enzyme 1 (Homo sapiens, UniProt P42892); test: Inhibition of Endothelin-converting enzyme 1 (ECE)
T3 sequence (P42892 whole entry): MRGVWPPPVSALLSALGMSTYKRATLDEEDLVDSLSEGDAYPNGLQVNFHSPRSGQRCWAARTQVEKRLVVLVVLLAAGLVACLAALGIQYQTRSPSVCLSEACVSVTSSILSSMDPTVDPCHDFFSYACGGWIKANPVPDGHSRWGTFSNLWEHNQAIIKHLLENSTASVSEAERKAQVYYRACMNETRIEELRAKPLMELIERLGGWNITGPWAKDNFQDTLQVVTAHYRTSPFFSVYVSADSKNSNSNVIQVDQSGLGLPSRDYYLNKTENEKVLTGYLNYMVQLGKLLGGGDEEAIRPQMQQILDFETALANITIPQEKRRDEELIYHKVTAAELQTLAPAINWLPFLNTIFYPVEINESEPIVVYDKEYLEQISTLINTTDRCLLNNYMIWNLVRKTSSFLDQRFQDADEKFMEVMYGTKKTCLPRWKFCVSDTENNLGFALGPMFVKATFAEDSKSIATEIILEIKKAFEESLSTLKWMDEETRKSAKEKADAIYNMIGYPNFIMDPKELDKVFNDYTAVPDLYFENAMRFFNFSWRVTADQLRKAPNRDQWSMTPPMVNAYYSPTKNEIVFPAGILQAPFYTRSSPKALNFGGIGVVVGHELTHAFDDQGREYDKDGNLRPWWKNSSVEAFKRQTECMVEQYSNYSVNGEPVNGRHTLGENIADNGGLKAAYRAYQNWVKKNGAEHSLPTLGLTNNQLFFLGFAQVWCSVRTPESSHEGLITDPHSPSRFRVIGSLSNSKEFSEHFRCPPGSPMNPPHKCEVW

IC50 (Neprilysin) | IC50 [1] | IC50 [2] | SMILES
2.3 µM | – | – | O=C(O)[C@H](Cc1ccc2c(c1)oc1ccccc12)NCP(=O)(O)O
0.004 µM | 0.175 µM | 0.62 µM | O=C1N[C@H](C(=O)O)CCCCCCc2cccc(c2)CC1CS (stereo not given in full)
0.09 µM | – | – | CS(=O)(=O)N[C@@H](CCCCN)C(=O)N[C@@H](Cc1ccccc1)P(=O)(O)CC1(C(=O)N[C@@H](Cc2c[nH]c3ccccc23)C(=O)O)CCCC1
